Compound activity (PubChem)
Rows were chosen to be rich in hits. Some 2.1% of all compounds tested hit in one or more screens of this group.
DNMT1 block: human DNMT1 methyltransferase inhibitors, primary screen, biochemical, molecular beacon, fluorescence, HinP1I cleavage, uHTS | inhibition (reported as % activation of signal), % at 10 µM | AID 588458, 2011 | DNA (cytosine-5)-methyltransferase 1 (Homo sapiens), P26358 | 360,000 compounds, 0.83% hits; in the data active means inhibition above about 50%
STEP inh: STEP phosphatase inhibitors, primary screen, biochemical, fluorescence intensity, uHTS; inhibition, % at 20 µM; Tyrosine-protein phosphatase non-receptor type 5 (Homo sapiens), P54829; 360,000 compounds, 0.25% hits; AID 588621, 2011; recombinant STEP, OMFP fluorogenic substrate;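 active means inhibition at 20 µM, scaled per plate between control wells, above about 37%, limit read from the data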;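 further: 0% = DMSO with enzyme and substrate and 100% = substrate only without enzyme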
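medium = Bis-Tris buffer pH 6.0, 2.5 mM DTT, 0.005% Tween 20 | test system = STEP (striatal-enriched tyrosine phosphatase) enzyme, cell-free | measure = normalized % inhibition | compound dosing = 20 µM, 1% DMSO | also added = 25 µM OMFP | schedule = reaction 20 min, ambient temperature | measured by = fluorescence read at 480 nm ex / 540 nm em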
LMPTP block: LMPTP phosphatase inhibitors, primary screen, biochemical, fluorescence intensity, uHTS. 360,000 compounds, 0.22% hits. recombinant LMPTP-A, OMFP fluorogenic substrate. inhibition, % at 20 µM;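 active means compounds that cut the enzyme signal by at least half of the control window in the single-dose screen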;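 further: plate controls were DMSO wells with enzyme plus substrate for no effect and substrate without enzyme for full effect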
Target sequence (P24666 whole entry, looked up): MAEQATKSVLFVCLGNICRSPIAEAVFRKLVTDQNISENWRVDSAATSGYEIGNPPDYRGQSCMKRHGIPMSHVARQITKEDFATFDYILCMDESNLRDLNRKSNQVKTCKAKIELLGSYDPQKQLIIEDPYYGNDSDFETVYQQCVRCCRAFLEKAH
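material = LMPTP-A | quantity = 0.625 nM enzyme | reagent = OMFP substrate, 400 µM final | buffer or medium = Bis-Tris pH 6.0, DTT, detergent | detection = endpoint fluorescence intensity from OMFP dephosphorylation | dosing = single 20 µM dose | read-out basis = % inhibition relative to no-enzyme and uninhibited control wells | control set = no-enzyme and uninhibited controls | timing = 50 min at room temperature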
SUMO1 PPI mod: modulators of SUMO1 protein-protein interactions, primary screen, biochemical, uHTS. Small ubiquitin-related modifier 1 (Homo sapiens), P63165. SUMO1 binding to a labelled peptide, TR-FRET, 1 h. inhibition, % at 20 µM. 360,000 compounds, 0.33% hits. AID 602429, 2012; in the data active means inhibition above about 37%
Target sequence (P63165 whole entry, looked up): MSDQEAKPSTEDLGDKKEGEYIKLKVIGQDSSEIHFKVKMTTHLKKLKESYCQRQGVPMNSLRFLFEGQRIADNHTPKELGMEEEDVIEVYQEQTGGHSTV
Scp-1 inhibitor: Scp-1 phosphatase inhibitors, primary screen, biochemical, colorimetric, uHTS; Carboxy-terminal domain RNA polymerase II polypeptide A small phosphatase 1 (Homo …; Recombinant Scp1, phosphopeptide, malachite green phosphate absorbance; 340,000 compounds, 0.88% hits; inhibition, % at 20 µM;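 active means inhibition above about 50% at 20 µM, limit read from the data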;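 further: plate controls were DMSO wells with enzyme for no effect and wells lacking enzyme for full effect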
Target sequence (Q9GZU7 76-261 limits assumed): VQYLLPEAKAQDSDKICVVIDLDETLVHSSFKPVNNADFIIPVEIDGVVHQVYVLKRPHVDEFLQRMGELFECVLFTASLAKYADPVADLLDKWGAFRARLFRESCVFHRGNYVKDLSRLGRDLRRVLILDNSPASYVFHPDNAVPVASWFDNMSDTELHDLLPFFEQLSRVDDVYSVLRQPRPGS
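Assay system: SCP-1 catalytic fragment, aa 76-261 | Buffer or medium: Tris acetate buffer pH 5.5 with MgCl2 and Tween-20 | Compound: One concentration, 20 µM, with 1.0% DMSO | Also added: Phospho 17-mer peptide substrate | Signal: Absorbance at 630 nm | Incubation: 45 min enzyme reaction at room temperature | Measure: % inhibition of SCP-1 phosphate liberation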
GRK2 inh: compounds blocking aptamer binding on GRK2 – biochemical, human GRK2, bead flow cytometry, HTS, primary screen. Beta-adrenergic receptor kinase 1 (Homo sapiens), P25098. FAM-aptamer displacement from GRK2. inhibition of aptamer binding, % at 10 µM. 330,000 compounds, 0.59% hits;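 active means inhibition of aptamer binding above 40%, roughly 3 SD of noise, on plates passing a quality check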;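 further: median bead fluorescence of bound FAM aptamer so fluorescent compounds give negative values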
GRK2 CP1: GRK2 aptamer-displacing inhibitors, retest, confirmation, biochemical, cherry pick 1, bead flow cytometry; aptamer displacement, % at 10 µM; bead-bound GRK2, FAM-aptamer displacement; 2,000 compounds, 4% hits; shares compounds with GRK2 inh;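 active means aptamer displacement above 40%, near three times the noise of non-fluorescent compounds, on plates passing quality checks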;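 further: negative values mostly reflect intrinsic compound fluorescence rather than true enhancement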
Aptamer quench SP: quenches fluorescent RNA aptamer, GRK2 hit artifact | Carboxyfluorescein RNA aptamer on beads, flow cytometry quenching; stronger effect = lower value | shares compounds with GRK2 inh | fluorescence response (% of DMSO), % at 10 µM | 2,000 tested, under 10 active | AID 504580;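 active means compounds that quench the bead-bound fluorescent RNA probe, cutting fluorescence to under half of the solvent control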;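 further: counterscreen run without GRK2 so only probe quenching by compound is measured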
GRK2 CP2: GRK2 aptamer-displacing inhibitors, hit retest, confirmation, biochemical, cherry pick 2, bead flow cytometry; 360 tested, under 10 active; shares compounds with GRK2 inh; bead-bound GRK2, FAM-aptamer displacement; inhibition of aptamer binding, % at 10 µM;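 active means inhibition of aptamer binding above 40%, about triple the noise seen with nonglowing compounds, on plates passing quality control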;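 further: negative values mostly come from compounds that fluoresce themselves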
FAM quench SP: aptamer fluorescence quenching in GRK2 counter-screen | fluorescence response vs DMSO, % at 10 µM | AID 588494 | shares compounds with GRK2 inh | carboxyfluorescein RNA aptamer beads, flow cytometry quenching; stronger effect = lower value | 360 tested, under 10 active;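 active means response vs DMSO under 50%, meaning signal dropped by over half, treated as fluorescence quencher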;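 further: labelled aptamer on streptavidin beads without GRK2 as a quench counter-screen; 100% = bead fluorescence of DMSO wells and lower means quenching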
Numbers without * were called inactive.

What do the screens show for `CCOc1c2c(nc3ccc(Cl)cc13)CCC2`?
DNMT1 block: 3; STEP inh: -4; LMPTP block: 1; SUMO1 PPI mod: -2; Scp-1 inhibitor: -6; GRK2 inh: 2; GRK2 CP2: 18; FAM quench SP: 104

How did Cc1cc2c(c(=O)n1CCN(C)C)C(c1ccc(Cl)cc1)C(C#N)=C(N)O2 (stereo not given) do in these assays?
DNMT1 block: -4; STEP inh: -1; LMPTP block: 0; SUMO1 PPI mod: -2; Scp-1 inhibitor: -6; GRK2 inh: 0

How did O=C(CCNC(=O)c1ccc(Cl)cc1)Nc1cccc(S(=O)(=O)N2CCCCCC2)c1 do in these assays?
DNMT1 block: -2; STEP inh: 2; LMPTP block: 2; SUMO1 PPI mod: 3; Scp-1 inhibitor: -5; GRK2 inh: 0

Results for Cn1c(=O)c2c(ncn2CC(=O)N2CCc3ccccc3C2)n(C)c1=O ?
DNMT1 block: 20; STEP inh: 0; LMPTP block: 0; SUMO1 PPI mod: 2; Scp-1 inhibitor: -2; GRK2 inh: 58*; GRK2 CP1: 2; Aptamer quench SP: 102

How did Cc1ccc(S(=O)(=O)NCCOC(=O)Nc2sc(=S)n(C)c2C)cc1 do in these assays?
DNMT1 block: -5; STEP inh: 2; LMPTP block: -1; SUMO1 PPI mod: 1; Scp-1 inhibitor: -13; GRK2 inh: 96*; GRK2 CP1: -5; Aptamer quench SP: 102

How did COc1ccc(CCN2CC(=O)NC(=O)C2)cc1OC do in these assays?
DNMT1 block: 5; STEP inh: 4; LMPTP block: -1; SUMO1 PPI mod: 5

Results for CSc1cccc(CN2CCCC(C(=O)Nc3cccc(-n4cccn4)c3)C2)c1 (stereo not given) ?
DNMT1 block: 0; STEP inh: 2; LMPTP block: 0; SUMO1 PPI mod: -4; Scp-1 inhibitor: 6; GRK2 inh: 0

What do the screens show for `Cc1cc(N/C=C/C(=O)c2ccc(Br)cc2)no1`?
DNMT1 block: 20; STEP inh: 0; LMPTP block: 5; SUMO1 PPI mod: -3; Scp-1 inhibitor: -4; GRK2 inh: 77*; GRK2 CP1: -2; Aptamer quench SP: 99

How did CN1CCN(C(=O)/C=C/c2ccc(C#N)cc2)CC1 do in these assays?
DNMT1 block: 0; STEP inh: -2; LMPTP block: -1; SUMO1 PPI mod: -13; Scp-1 inhibitor: -9; GRK2 inh: 0

How did CCOC(=O)N1CCN(C(=O)COC(=O)CNC(=O)c2ccc(OCC)c(OCC)c2)CC1 do in these assays?
DNMT1 block: -1; STEP inh: 0; LMPTP block: -1; SUMO1 PPI mod: 4; Scp-1 inhibitor: -7

What do the screens show for `Cc1ccc(-c2cccc(C3CC=CC4C3C(=O)N(Cc3ccccc3)C4c3cc(C)ccc3F)c2)cc1` (stereo not given)?
DNMT1 block: 13; STEP inh: 3; LMPTP block: 6; SUMO1 PPI mod: 3; Scp-1 inhibitor: -6; GRK2 inh: 4; GRK2 CP1: 1; Aptamer quench SP: 102

Results for CCS(=O)(=O)N1Cc2ccccc2CC1C(=O)NCCc1c[nH]c2ccccc12 (stereo not given) ?
DNMT1 block: -13; STEP inh: 3; LMPTP block: 2; SUMO1 PPI mod: -5; Scp-1 inhibitor: -10; GRK2 inh: 0

What do the screens show for `COc1cccc(NC(=S)NCc2ccc3c(c2)cc(C)n3C)c1`?
DNMT1 block: 19; STEP inh: -3; LMPTP block: 5; SUMO1 PPI mod: -1; Scp-1 inhibitor: -11

What do the screens show for `CCn1cc(C(=O)NC(C)C)c(=O)c2cc(F)c(N3CCN(C(=O)c4ccco4)CC3)cc21`?
DNMT1 block: -2; STEP inh: 0; LMPTP block: 1; SUMO1 PPI mod: 10; Scp-1 inhibitor: 7; GRK2 inh: 88*; GRK2 CP1: -1; Aptamer quench SP: 102

Results for O=C(N/N=C/c1ccc([N+](=O)[O-])o1)C1CC1 ?
DNMT1 block: 36; STEP inh: 6; LMPTP block: 2; SUMO1 PPI mod: -17; Scp-1 inhibitor: 45; GRK2 inh: 83*; GRK2 CP1: 23; Aptamer quench SP: 99

What do the screens show for `O=C(CNc1cccc(F)c1)Nc1cccc(S(=O)(=O)N2CCCCC2)c1`?
DNMT1 block: 2; STEP inh: 0; LMPTP block: -1; SUMO1 PPI mod: 1; Scp-1 inhibitor: -7

What do the screens show for `N#CCC(=O)N1CC2(CC(c3cccc(NC(=O)COc4ccc(Cl)cc4)c3)=NO2)C[C@@H]1C(N)=O` (stereo not given in full)?
DNMT1 block: 2; STEP inh: 1; LMPTP block: -1; SUMO1 PPI mod: -1; Scp-1 inhibitor: 0; GRK2 inh: 4

Results for Cc1cc(N)nc(SCC(=O)N2C(C)CCCC2C)n1 (stereo not given) ?
DNMT1 block: 3; STEP inh: -3; LMPTP block: 1; SUMO1 PPI mod: -2; Scp-1 inhibitor: -10; GRK2 inh: 50*; GRK2 CP1: 2; Aptamer quench SP: 99

How did COc1ccc(Cl)cc1N(CC(=O)Nc1ccccc1C(=O)NCc1ccco1)S(C)(=O)=O do in these assays?
DNMT1 block: -3; STEP inh: 0; LMPTP block: 1; SUMO1 PPI mod: -2; Scp-1 inhibitor: -7; GRK2 inh: 20; GRK2 CP1: 0; Aptamer quench SP: 101
